The values that follow come from ChEMBL document CHEMBL1154620, “Total synthesis and antiproliferative activity screening of (+/-)-aplicyanins A, B and E and related analogues” (2009).

The term GI50 denotes the concentration at which growth is held to half of that of the control.

Calls of active or inactive are those of the source. The calls are words filed in the database; no cut-off is given here.

What all share (assay type): functional
Test [1] deals with HT-29. The test can be described thus: Cytotoxicity against human HT-29 cells after 72 hrs by SRB assay. The method in brief: (§1)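 Cells seeded at 5 × 10³/well and grown 24 h; one plate per line fixed at this point as T_z reference. Exposure to vehicle or compound for a further 72 h. Wash in PBS, fix 15 min in 1% glutaraldehyde, stain 30 min at rt with 0.4% SRB, rinse in 1% acetic acid, extract into 10 mM trizma base, read A490. NCI algorithm; GI50 interpolated from dose curves.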

Test [2] deals with MDA-MB-231. The test can be described thus: Cytotoxicity against human MDA-MB-231 cells after 72 hrs by SRB assay. Put shortly: as §1
Background: In SRB staining, fixed cells bind dye roughly in proportion to their protein.

Test [3] concerns A549. The test can be described thus: Cytotoxicity against human A549 cells after 72 hrs by SRB assay. Put shortly: as §1

With `CC(=O)/N=C1\NCCC(c2cn(C)c3cc(Br)ccc23)N1` (racemic), the GI50 in test [1] (HT-29, 72 h) stood at 4.3 µM; in test [2] (MDA-MB-231, 72 h), 8.02 µM; in test [3] (A549, 72 h), 6.3 µM.
For `Cn1cc(C2CCN=C(N)N2)c2ccccc21` (racemic) the same measures were 4.29 µM, 1.71 µM and 2.67 µM.
Regarding `Cn1cc(C2CCN=C(N)N2)c2ccc(Br)cc21` (racemic), the GI50 amounted to 4.56 µM in test [1] (HT-29, 72 h); 8.79 µM in test [2] (MDA-MB-231, 72 h); 9.11 µM in test [3] (A549, 72 h).
For the compound `Cn1cc(C2CCN=C(N)N2)c2cc(Br)ccc21` (racemic), the GI50 turned out to be 13.7 µM in test [1] (HT-29, 72 h) and 25.7 µM in test [2] (MDA-MB-231, 72 h). Also, the GI50 entry in test [3] is “inactive”.
For `Cn1cc(C2CC(=O)N=C(N)N2)c2ccc(Br)cc21` (racemic), the GI50 result in test [1] and in test [3] was “inactive” in each case. Moreover, the GI50 in test [2] (MDA-MB-231, 72 h) stood at 2.86 µM.
As for `NC1=NCCC(c2c[nH]c3cc(Br)ccc23)N1` (racemic), the GI50 is 21.1 µM in test [1] (HT-29, 72 h) and 19.1 µM in test [2] (MDA-MB-231, 72 h). Also, the GI50 entry in test [3] is “inactive”.
Consider `CC(=O)/N=C1\NCCC(c2c[nH]c3cc(Br)ccc23)N1` (racemic), for which the GI50 was 2.12 µM in test [1] (HT-29, 72 h); 5.67 µM in test [2] (MDA-MB-231, 72 h); 6.86 µM in test [3] (A549, 72 h).
For `CC(=O)/N=C1\NCCC(c2cn(C)c3ccccc23)N1` (racemic), in that order: 7.4 µM, 14.4 µM and 10.7 µM.
For `CC(=O)/N=C1\NCCC(c2cn(C)c3ccc(Br)cc23)N1` (racemic), in that order: 0.31 µM, 0.94 µM and 0.43 µM.
`COn1cc(C2CC(=O)N=C(N)N2)c2cc(Br)c(Br)cc21` (racemic): the GI50 result in test [1], in test [2] and in test [3] was “inactive” throughout.
For the compound `COn1cc(C2CC(=O)N=C(N)N2)c2ccccc21` (racemic), the GI50 entry in test [1], in test [2] and in test [3] was “inactive” each time.
For `COn1cc(C2CCN=C(N)N2)c2ccccc21` (racemic), the GI50 entry in test [1], in test [2] and in test [3] was “inactive” in each case.
Regarding `Cn1cc(C2CC(=O)N=C(N)N2)c2cc(Br)ccc21` (racemic), the GI50 entry in test [1], in test [2] and in test [3] was “inactive” in each case.
In the case of `Cn1cc(C2CC(=O)N=C(N)N2)c2ccccc21` (racemic), the GI50 result in test [1], in test [2] and in test [3] was “inactive” each time.
Consider `NC1=NC(=O)CC(c2c[nH]c3cc(Br)ccc23)N1` (racemic), for which the GI50 result in test [1], in test [2] and in test [3] was “inactive” throughout.
`NC1=NC(=O)CC(c2c[nH]c3ccc(Br)cc23)N1` (racemic): the GI50 result in test [1], in test [2] and in test [3] was “inactive” in each case.
With `NC1=NCCC(c2c[nH]c3cc(Br)c(Br)cc23)N1` (racemic), the GI50 entry in test [1], in test [2] and in test [3] was “inactive” in each case.
Consider `NC1=NCCC(c2c[nH]c3ccc(Br)cc23)N1` (racemic) [APLICYANIN A], for which the GI50 stood at 0.11 µM in test [1] (HT-29, 72 h); 0.27 µM in test [2] (MDA-MB-231, 72 h); 0.27 µM in test [3] (A549, 72 h).
Take `CC(=O)/N=C1\NCCC(c2c[nH]c3ccc(Br)cc23)N1` (racemic) [APLICYANIN B]: the GI50 in test [1] (HT-29, 72 h) worked out at 0.33 µM; in test [2] (MDA-MB-231, 72 h), 0.98 µM; in test [3] (A549, 72 h), 0.51 µM.
`COn1cc(C2CCN=C(N)N2)c2cc(Br)c(Br)cc21` (racemic) [APLICYANIN E]: the GI50 result in test [1] and in test [3] was “inactive” throughout. For the same compound, in test [2] (MDA-MB-231, 72 h), it took 10.9 µM to inhibit growth by half (GI50).
